Laboratory results reported in ChEMBL document CHEMBL1909556, “Synthesis and properties of novel 2'-O-alkoxymethyl-modified nucleic acids” (Bioorg Med Chem Lett, 2011).
Active and inactive are the calls of the source. The rule behind the calls is not given here.

Legend:
[1] = tested on: Nucleic Acid; experiment: Binding affinity to A12 RNA assessed as change in melting temperature at 2 uM compound at pH 7; type: nucleic-acid assay
[2] = Nuclease stability of compound assessed as snake venom phosphodiesterase-mediated degradation at 10 uM after 2 hrs by RP-HPLC analysis; type: physicochemical
How it was run: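 Snake venom phosphodiesterase digestion at 4 × 10^-4 units/ml of 10 μM oligoribonucleotide for 2 h. Buffer was 50 mM Tris-HCl pH 8.5 with 72 mM NaCl and 14 mM MgCl2. The degradation ratio was estimated by reversed-phase HPLC.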

[3] = tested on: Nucleic Acid; experiment: Binding affinity to dA12 DNA assessed as change in melting temperature at 2 uM compound at pH 7; type: nucleic-acid assay

SMILES	ΔTm [1]	Stability [2]	Activity [3]
N#CCCOCO[C@@H]1[C@H](O)[C@@H](COP(=O)(O)O[C@H]2[C@@H](OCOCCC#N)[C@H](n3ccc(=O)[nH]c3=O)O[C@@H]2COP(=O)(O)O[C@H]2[C@@H](OCOCCC#N)[C@H](n3ccc(=O)[nH]c3=O)O[C@@H]2COP(=O)(O)O[C@H]2[C@@H](OCOCCC#N)[C@H](n3ccc(=O)[nH]c3=O)O[C@@H]2COP(=O)(O)O[C@H]2[C@@H](OCOCCC#N)[C@H](n3ccc(=O)[nH]c3=O)O[C@@H]2COP(=O)(O)O[C@H]2[C@@H](OCOCCC#N)[C@H](n3ccc(=O)[nH]c3=O)O[C@@H]2COP(=O)(O)O[C@H]2[C@@H](OCOCCC#N)[C@H](n3ccc(=O)[nH]c3=O)O[C@@H]2COP(=O)(O)O[C@H]2[C@@H](OCOCCC#N)[C@H](n3ccc(=O)[nH]c3=O)O[C@@H]2COP(=O)(O)O[C@H]2[C@@H](OCOCCC#N)[C@H](n3ccc(=O)[nH]c3=O)O[C@@H]2COP(=O)(O)O[C@H]2[C@@H](OCOCCC#N)[C@H](n3ccc(=O)[nH]c3=O)O[C@@H]2COP(=O)(O)O[C@H]2[C@@H](OCOCCC#N)[C@H](n3ccc(=O)[nH]c3=O)O[C@@H]2COP(=O)(O)O[C@H]2[C@@H](OCOCCC#N)[C@H](n3ccc(=O)[nH]c3=O)O[C@@H]2CO)O[C@H]1n1ccc(=O)[nH]c1=O	2.8 °C	Stable	
O=c1ccn([C@@H]2O[C@H](COP(=O)(O)O[C@H]3[C@@H](OCOCCCl)[C@H](n4ccc(=O)[nH]c4=O)O[C@@H]3COP(=O)(O)O[C@H]3[C@@H](OCOCCCl)[C@H](n4ccc(=O)[nH]c4=O)O[C@@H]3COP(=O)(O)O[C@H]3[C@@H](OCOCCCl)[C@H](n4ccc(=O)[nH]c4=O)O[C@@H]3COP(=O)(O)O[C@H]3[C@@H](OCOCCCl)[C@H](n4ccc(=O)[nH]c4=O)O[C@@H]3COP(=O)(O)O[C@H]3[C@@H](OCOCCCl)[C@H](n4ccc(=O)[nH]c4=O)O[C@@H]3COP(=O)(O)O[C@H]3[C@@H](OCOCCCl)[C@H](n4ccc(=O)[nH]c4=O)O[C@@H]3COP(=O)(O)O[C@H]3[C@@H](OCOCCCl)[C@H](n4ccc(=O)[nH]c4=O)O[C@@H]3COP(=O)(O)O[C@H]3[C@@H](OCOCCCl)[C@H](n4ccc(=O)[nH]c4=O)O[C@@H]3COP(=O)(O)O[C@H]3[C@@H](OCOCCCl)[C@H](n4ccc(=O)[nH]c4=O)O[C@@H]3COP(=O)(O)O[C@H]3[C@@H](OCOCCCl)[C@H](n4ccc(=O)[nH]c4=O)O[C@@H]3COP(=O)(O)O[C@H]3[C@@H](OCOCCCl)[C@H](n4ccc(=O)[nH]c4=O)O[C@@H]3CO)[C@@H](O)[C@H]2OCOCCCl)c(=O)[nH]1	11 °C	Unstable	inactive
O=c1ccn([C@@H]2O[C@H](COP(=O)(O)O[C@H]3[C@@H](OCOCC(Cl)Cl)[C@H](n4ccc(=O)[nH]c4=O)O[C@@H]3COP(=O)(O)O[C@H]3[C@@H](OCOCC(Cl)Cl)[C@H](n4ccc(=O)[nH]c4=O)O[C@@H]3COP(=O)(O)O[C@H]3[C@@H](OCOCC(Cl)Cl)[C@H](n4ccc(=O)[nH]c4=O)O[C@@H]3COP(=O)(O)O[C@H]3[C@@H](OCOCC(Cl)Cl)[C@H](n4ccc(=O)[nH]c4=O)O[C@@H]3COP(=O)(O)O[C@H]3[C@@H](OCOCC(Cl)Cl)[C@H](n4ccc(=O)[nH]c4=O)O[C@@H]3COP(=O)(O)O[C@H]3[C@@H](OCOCC(Cl)Cl)[C@H](n4ccc(=O)[nH]c4=O)O[C@@H]3COP(=O)(O)O[C@H]3[C@@H](OCOCC(Cl)Cl)[C@H](n4ccc(=O)[nH]c4=O)O[C@@H]3COP(=O)(O)O[C@H]3[C@@H](OCOCC(Cl)Cl)[C@H](n4ccc(=O)[nH]c4=O)O[C@@H]3COP(=O)(O)O[C@H]3[C@@H](OCOCC(Cl)Cl)[C@H](n4ccc(=O)[nH]c4=O)O[C@@H]3COP(=O)(O)O[C@H]3[C@@H](OCOCC(Cl)Cl)[C@H](n4ccc(=O)[nH]c4=O)O[C@@H]3COP(=O)(O)O[C@H]3[C@@H](OCOCC(Cl)Cl)[C@H](n4ccc(=O)[nH]c4=O)O[C@@H]3CO)[C@@H](O)[C@H]2OCOCC(Cl)Cl)c(=O)[nH]1	10.8 °C	Unstable	inactive
CCOCO[C@@H]1[C@H](O)[C@@H](COP(=O)(O)O[C@H]2[C@@H](OCOCC)[C@H](n3ccc(=O)[nH]c3=O)O[C@@H]2COP(=O)(O)O[C@H]2[C@@H](OCOCC)[C@H](n3ccc(=O)[nH]c3=O)O[C@@H]2COP(=O)(O)O[C@H]2[C@@H](OCOCC)[C@H](n3ccc(=O)[nH]c3=O)O[C@@H]2COP(=O)(O)O[C@H]2[C@@H](OCOCC)[C@H](n3ccc(=O)[nH]c3=O)O[C@@H]2COP(=O)(O)O[C@H]2[C@@H](OCOCC)[C@H](n3ccc(=O)[nH]c3=O)O[C@@H]2COP(=O)(O)O[C@H]2[C@@H](OCOCC)[C@H](n3ccc(=O)[nH]c3=O)O[C@@H]2COP(=O)(O)O[C@H]2[C@@H](OCOCC)[C@H](n3ccc(=O)[nH]c3=O)O[C@@H]2COP(=O)(O)O[C@H]2[C@@H](OCOCC)[C@H](n3ccc(=O)[nH]c3=O)O[C@@H]2COP(=O)(O)O[C@H]2[C@@H](OCOCC)[C@H](n3ccc(=O)[nH]c3=O)O[C@@H]2COP(=O)(O)O[C@H]2[C@@H](OCOCC)[C@H](n3ccc(=O)[nH]c3=O)O[C@@H]2COP(=O)(O)O[C@H]2[C@@H](OCOCC)[C@H](n3ccc(=O)[nH]c3=O)O[C@@H]2CO)O[C@H]1n1ccc(=O)[nH]c1=O	-2.5 °C	Unstable	
O=c1ccn([C@@H]2O[C@H](COP(=O)(O)O[C@H]3[C@@H](OCOCC(F)F)[C@H](n4ccc(=O)[nH]c4=O)O[C@@H]3COP(=O)(O)O[C@H]3[C@@H](OCOCC(F)F)[C@H](n4ccc(=O)[nH]c4=O)O[C@@H]3COP(=O)(O)O[C@H]3[C@@H](OCOCC(F)F)[C@H](n4ccc(=O)[nH]c4=O)O[C@@H]3COP(=O)(O)O[C@H]3[C@@H](OCOCC(F)F)[C@H](n4ccc(=O)[nH]c4=O)O[C@@H]3COP(=O)(O)O[C@H]3[C@@H](OCOCC(F)F)[C@H](n4ccc(=O)[nH]c4=O)O[C@@H]3COP(=O)(O)O[C@H]3[C@@H](OCOCC(F)F)[C@H](n4ccc(=O)[nH]c4=O)O[C@@H]3COP(=O)(O)O[C@H]3[C@@H](OCOCC(F)F)[C@H](n4ccc(=O)[nH]c4=O)O[C@@H]3COP(=O)(O)O[C@H]3[C@@H](OCOCC(F)F)[C@H](n4ccc(=O)[nH]c4=O)O[C@@H]3COP(=O)(O)O[C@H]3[C@@H](OCOCC(F)F)[C@H](n4ccc(=O)[nH]c4=O)O[C@@H]3COP(=O)(O)O[C@H]3[C@@H](OCOCC(F)F)[C@H](n4ccc(=O)[nH]c4=O)O[C@@H]3COP(=O)(O)O[C@H]3[C@@H](OCOCC(F)F)[C@H](n4ccc(=O)[nH]c4=O)O[C@@H]3CO)[C@@H](O)[C@H]2OCOCC(F)F)c(=O)[nH]1	3.5 °C		
O=c1ccn([C@@H]2O[C@H](COP(=O)(O)O[C@H]3[C@@H](OCOCC(F)(F)F)[C@H](n4ccc(=O)[nH]c4=O)O[C@@H]3COP(=O)(O)O[C@H]3[C@@H](OCOCC(F)(F)F)[C@H](n4ccc(=O)[nH]c4=O)O[C@@H]3COP(=O)(O)O[C@H]3[C@@H](OCOCC(F)(F)F)[C@H](n4ccc(=O)[nH]c4=O)O[C@@H]3COP(=O)(O)O[C@H]3[C@@H](OCOCC(F)(F)F)[C@H](n4ccc(=O)[nH]c4=O)O[C@@H]3COP(=O)(O)O[C@H]3[C@@H](OCOCC(F)(F)F)[C@H](n4ccc(=O)[nH]c4=O)O[C@@H]3COP(=O)(O)O[C@H]3[C@@H](OCOCC(F)(F)F)[C@H](n4ccc(=O)[nH]c4=O)O[C@@H]3COP(=O)(O)O[C@H]3[C@@H](OCOCC(F)(F)F)[C@H](n4ccc(=O)[nH]c4=O)O[C@@H]3COP(=O)(O)O[C@H]3[C@@H](OCOCC(F)(F)F)[C@H](n4ccc(=O)[nH]c4=O)O[C@@H]3COP(=O)(O)O[C@H]3[C@@H](OCOCC(F)(F)F)[C@H](n4ccc(=O)[nH]c4=O)O[C@@H]3COP(=O)(O)O[C@H]3[C@@H](OCOCC(F)(F)F)[C@H](n4ccc(=O)[nH]c4=O)O[C@@H]3COP(=O)(O)O[C@H]3[C@@H](OCOCC(F)(F)F)[C@H](n4ccc(=O)[nH]c4=O)O[C@@H]3CO)[C@@H](O)[C@H]2OCOCC(F)(F)F)c(=O)[nH]1	4.5 °C		
O=c1ccn([C@@H]2O[C@H](COP(=O)(O)O[C@H]3[C@@H](OCOCC(Cl)(Cl)Cl)[C@H](n4ccc(=O)[nH]c4=O)O[C@@H]3COP(=O)(O)O[C@H]3[C@@H](OCOCC(Cl)(Cl)Cl)[C@H](n4ccc(=O)[nH]c4=O)O[C@@H]3COP(=O)(O)O[C@H]3[C@@H](OCOCC(Cl)(Cl)Cl)[C@H](n4ccc(=O)[nH]c4=O)O[C@@H]3COP(=O)(O)O[C@H]3[C@@H](OCOCC(Cl)(Cl)Cl)[C@H](n4ccc(=O)[nH]c4=O)O[C@@H]3COP(=O)(O)O[C@H]3[C@@H](OCOCC(Cl)(Cl)Cl)[C@H](n4ccc(=O)[nH]c4=O)O[C@@H]3COP(=O)(O)O[C@H]3[C@@H](OCOCC(Cl)(Cl)Cl)[C@H](n4ccc(=O)[nH]c4=O)O[C@@H]3COP(=O)(O)O[C@H]3[C@@H](OCOCC(Cl)(Cl)Cl)[C@H](n4ccc(=O)[nH]c4=O)O[C@@H]3COP(=O)(O)O[C@H]3[C@@H](OCOCC(Cl)(Cl)Cl)[C@H](n4ccc(=O)[nH]c4=O)O[C@@H]3COP(=O)(O)O[C@H]3[C@@H](OCOCC(Cl)(Cl)Cl)[C@H](n4ccc(=O)[nH]c4=O)O[C@@H]3COP(=O)(O)O[C@H]3[C@@H](OCOCC(Cl)(Cl)Cl)[C@H](n4ccc(=O)[nH]c4=O)O[C@@H]3COP(=O)(O)O[C@H]3[C@@H](OCOCC(Cl)(Cl)Cl)[C@H](n4ccc(=O)[nH]c4=O)O[C@@H]3CO)[C@@H](O)[C@H]2OCOCC(Cl)(Cl)Cl)c(=O)[nH]1	-0.8 °C	Unstable	
O=c1ccn([C@@H]2O[C@H](COP(=O)(O)O[C@H]3[C@@H](O)[C@H](n4ccc(=O)[nH]c4=O)O[C@@H]3COP(=O)(O)O[C@H]3[C@@H](O)[C@H](n4ccc(=O)[nH]c4=O)O[C@@H]3COP(=O)(O)O[C@H]3[C@@H](O)[C@H](n4ccc(=O)[nH]c4=O)O[C@@H]3COP(=O)(O)O[C@H]3[C@@H](O)[C@H](n4ccc(=O)[nH]c4=O)O[C@@H]3COP(=O)(O)O[C@H]3[C@@H](O)[C@H](n4ccc(=O)[nH]c4=O)O[C@@H]3COP(=O)(O)O[C@H]3[C@@H](O)[C@H](n4ccc(=O)[nH]c4=O)O[C@@H]3COP(=O)(O)O[C@H]3[C@@H](O)[C@H](n4ccc(=O)[nH]c4=O)O[C@@H]3COP(=O)(O)O[C@H]3[C@@H](O)[C@H](n4ccc(=O)[nH]c4=O)O[C@@H]3COP(=O)(O)O[C@H]3[C@@H](O)[C@H](n4ccc(=O)[nH]c4=O)O[C@@H]3COP(=O)(O)O[C@H]3[C@@H](O)[C@H](n4ccc(=O)[nH]c4=O)O[C@@H]3COP(=O)(O)O[C@H]3[C@@H](O)[C@H](n4ccc(=O)[nH]c4=O)O[C@@H]3CO)[C@@H](O)[C@H]2O)c(=O)[nH]1	0 °C		
